Square brackets hold non-standard residues; d marks the D form. Peptide text beside a SMILES is read from it. * marks the point of attachment. NMeF = CN[C@@H](Cc1ccccc1)C(=O)O; NMeL = CN[C@@H](CC(C)C)C(=O)O; NHPhenethyl = c1ccc(CCN*)cc1; NMeV = CN[C@H](C(=O)O)C(C)C
Experiments:
Plasmodium falciparum = assay: Antiparasitic activity against Plasmodium falciparum NF54; type: functional, organism-based
Leishmania donovani = assay: Antiparasitic activity against Leishmania donovani; type: functional, organism-based
How it was run: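 Leishmania donovani strain MHOM-ET-67/L82; assay run per an earlier published method.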

Trypanosoma cruzi = assay: Antiparasitic activity against Trypanosoma cruzi Tulahuen C4; type: functional, organism-based
[1] = tested on: Trypanosoma brucei rhodesiense; assay: Antiparasitic activity against Trypanosoma brucei rhodesiense STIB900; type: functional, organism-based
L6 = assay: Cytotoxicity against rat L6 cells; type: cell-based
How it was run: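 Rat L6 skeletal myoblasts; cytotoxicity assay run per an earlier published method.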

Row | Structure (SMILES) | IC50 (Plasmodium falciparum) [µM] | IC50 (Leishmania donovani) [µM] | IC50 (Trypanosoma cruzi) [µM] | IC50 [1] [µM] | IC50 (L6) [µM]
1 | CN[C@H](C(=O)N(C)[C@@H](Cc1ccccc1)C(=O)NCCc1c[nH]c2ccccc12)C(C)C | 7.66 | 17.3 | 52.7 | 4.92 | 85.6
2 | CN[C@H](C(=O)N(C)[C@@H](Cc1ccccc1)C(=O)NCCc1ccccc1)C(C)C (H-[NMeV]-[NMeF]-NHPhenethyl) | > 126 | 25 | 132 | 89.2 | > 253
3 | CCCCCCCCCCCCCCCCOP(=O)([O-])OCC[N+](C)(C)C [MILTEFOSINE] |  | 0.459 |  |  | 
4 | CN[C@@H](CC(C)C)C(=O)N(C)[C@@H](Cc1ccccc1)C(=O)NCCc1ccccc1 [XENORTIDE A] (H-[NMeL]-[NMeF]-NHPhenethyl) | 19.2 | 124 | 46.4 | 22.5 | 116
5 | CN[C@@H](CC(C)C)C(=O)N(C)[C@@H](Cc1ccccc1)C(=O)NCCc1c[nH]c2ccccc12 [XENORTIDE B] | 0.76 | 111 | 11.7 | 1.57 | 13.7
